For one molecule, Activity, inhibition and IC50 results are on record in ChEMBL document CHEMBL4706620, “Design, synthesis, biological activity evaluation of 3-(4-phenyl-1H-imidazol-2-yl)-1H-pyrazole derivatives as potent JAK 2/3 and aurora A/B kinases multi-targeted inhibitors” (Eur J Med Chem, 2021).

By IC50 is commonly meant the concentration that inhibits the measured activity by half.

Active and inactive are the calls of the source. The calls are words filed in the database; no cut-off is given here.

Test [1] concerns HCT-116. The test can be described thus: Cell cycle arrest in human HCT116 cells assessed as accumulation of diploid cells at G2 phase at 20 uM incubated for 48 hrs by propidium iodide staining based flow cytometric analysis (reference value: 10.46 %). The format is functional.
Test [2] concerns K562. Kind of test: Cell cycle arrest in human K562 cells assessed as accumulation of diploid cells at S phase at 20 uM incubated for 48 hrs by propidium iodide staining based flow cytometric analysis (reference value: 35.94 %). It is filed as functional. A general note: Flow cytometry measures light scatter and fluorescence of single cells or particles in a stream.
The subject of test [3] is HCT-116. Kind of test: Cell cycle arrest in human HCT116 cells assessed as accumulation of diploid cells at S phase at 10 uM incubated for 48 hrs by propidium iodide staining based flow cytometric analysis (reference value: 11.92 %). The format is functional.
Test [4] concerns K562. Kind of test: Cell cycle arrest in human K562 cells assessed as accumulation of diploid cells at G1 phase at 20 uM incubated for 48 hrs by propidium iodide staining based flow cytometric analysis (reference value: 56.33 %). It is filed as functional.
The next test deals with JAK2/JAK3 (Homo sapiens) (UniProt P52333+O60674). The test can be described thus: Inhibition of JAK2/3 in human K562 cells assessed as inhibition of STAT3 phosphorylation at 1 to 20 uM measured after 48 hrs by Western blot analysis. It is filed as cell-based. The following applies: dose 1-20 µM. A digest of the protocol: (§1)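 K562 or HCT116 cells treated 48 h at 1, 10 and 20 µM alongside untreated control; lysed in cold RIPA, protein by BCA, SDS-PAGE, nitrocellulose transfer, 5% milk block, primary antibody overnight at 4 °C, secondary 1 h; p-Aurora A, p-Aurora B, p-STAT3, p-STAT5 probed with GAPDH loading control.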

Test [5] relates to HCT-116. The test can be described thus: Cell cycle arrest in human HCT116 cells assessed as accumulation at […] phase at 10 uM incubated for 48 hrs by propidium iodide staining based flow cytometric analysis (reference value: 2.01 %). The format is functional.
Test [6] deals with K562. The test can be described thus: Antiproliferative activity against human K562 cells assessed as reduction in cell growth measured after 72 hrs by CCK8 assay. The format is functional, cell-based. The settings on record: K562, 72 h. On the technique in general: Tetrazolium dyes change colour on reduction, which living cells bring about.
Test [7] deals with T1, Aurora kinase A (Homo sapiens) (UniProt O14965).
T1 sequence (whole entry): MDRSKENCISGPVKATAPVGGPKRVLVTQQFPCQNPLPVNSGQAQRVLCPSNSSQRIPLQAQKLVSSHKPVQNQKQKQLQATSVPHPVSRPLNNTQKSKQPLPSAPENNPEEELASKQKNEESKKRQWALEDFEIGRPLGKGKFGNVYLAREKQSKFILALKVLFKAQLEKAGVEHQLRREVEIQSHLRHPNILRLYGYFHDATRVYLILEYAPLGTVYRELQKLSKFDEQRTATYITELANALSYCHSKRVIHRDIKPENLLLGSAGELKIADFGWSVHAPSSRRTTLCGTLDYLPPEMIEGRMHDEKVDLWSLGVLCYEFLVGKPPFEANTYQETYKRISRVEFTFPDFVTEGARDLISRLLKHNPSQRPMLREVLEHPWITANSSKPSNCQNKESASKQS
Kind of test: Inhibition of Aurora A phosphorylation in human HCT116 cells incubated for 48 hrs by Western blot analysis. It is filed as cell-based. The following applies: HCT-116, dose 1-20 µM. The gist of the method:
as §1
Background: In western blotting, separated proteins are transferred to a membrane and probed.

For test [8], the system named is HCT-116. The test can be described thus: Cell cycle arrest in human HCT116 cells assessed as accumulation of diploid cells at G2 phase at 10 uM incubated for 48 hrs by propidium iodide staining based flow cytometric analysis (reference value: 10.46 %). The format is functional.
The subject of test [9] is HCT-116. Kind of test: Antiproliferative activity against human HCT116 cells assessed as reduction in cell growth measured after 72 hrs by CCK8 assay. It is filed as functional, cell-based. The settings on record: HCT-116, 72 h.
For test [10], the system named is HCT-116. The test can be described thus: Cell cycle arrest in human HCT116 cells assessed as accumulation at […] phase at 20 uM incubated for 48 hrs by propidium iodide staining based flow cytometric analysis (reference value: 2.01 %). It is filed as functional.
Test [11] deals with HCT-116. The test can be described thus: Cell cycle arrest in human HCT116 cells assessed as accumulation at […] phase at 1 uM incubated for 48 hrs by propidium iodide staining based flow cytometric analysis (reference value: 2.01 %). It is filed as functional.
Test [12] relates to K562. The test can be described thus: Cell cycle arrest in human K562 cells assessed as accumulation of diploid cells at S phase at 10 uM incubated for 48 hrs by propidium iodide staining based flow cytometric analysis (reference value: 35.94 %). The format is functional.
The target in test [13] is T2, Tyrosine-protein kinase JAK3 (Homo sapiens, UniProt P52333).
T2 sequence (P52333 whole entry): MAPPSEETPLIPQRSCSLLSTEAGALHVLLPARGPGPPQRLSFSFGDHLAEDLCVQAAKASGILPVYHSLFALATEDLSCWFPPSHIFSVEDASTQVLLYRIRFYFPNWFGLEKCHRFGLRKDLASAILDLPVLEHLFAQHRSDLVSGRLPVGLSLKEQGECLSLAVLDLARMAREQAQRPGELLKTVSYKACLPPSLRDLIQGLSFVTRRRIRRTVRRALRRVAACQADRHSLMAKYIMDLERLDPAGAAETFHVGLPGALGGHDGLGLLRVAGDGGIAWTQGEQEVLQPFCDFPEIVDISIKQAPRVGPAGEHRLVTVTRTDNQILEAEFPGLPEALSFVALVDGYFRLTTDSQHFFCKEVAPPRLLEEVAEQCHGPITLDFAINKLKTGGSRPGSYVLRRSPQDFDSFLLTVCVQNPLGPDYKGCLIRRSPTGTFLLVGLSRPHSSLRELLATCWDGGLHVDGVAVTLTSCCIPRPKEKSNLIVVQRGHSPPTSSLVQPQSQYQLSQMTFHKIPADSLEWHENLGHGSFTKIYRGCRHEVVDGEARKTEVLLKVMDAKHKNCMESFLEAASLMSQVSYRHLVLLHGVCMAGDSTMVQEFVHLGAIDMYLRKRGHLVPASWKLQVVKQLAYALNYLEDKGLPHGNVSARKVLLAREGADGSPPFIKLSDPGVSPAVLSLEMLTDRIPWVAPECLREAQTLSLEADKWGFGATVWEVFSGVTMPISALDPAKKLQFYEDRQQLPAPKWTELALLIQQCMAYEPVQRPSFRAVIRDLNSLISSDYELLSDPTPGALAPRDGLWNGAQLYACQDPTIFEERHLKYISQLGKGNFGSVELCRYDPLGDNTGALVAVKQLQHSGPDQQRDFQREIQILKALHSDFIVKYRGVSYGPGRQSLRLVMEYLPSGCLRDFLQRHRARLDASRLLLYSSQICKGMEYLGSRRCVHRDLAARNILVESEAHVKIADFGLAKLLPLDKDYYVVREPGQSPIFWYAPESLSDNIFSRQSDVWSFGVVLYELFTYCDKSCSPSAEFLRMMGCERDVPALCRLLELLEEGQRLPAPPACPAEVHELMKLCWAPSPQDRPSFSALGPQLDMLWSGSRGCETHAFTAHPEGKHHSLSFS
Kind of test: Inhibition of JAK3 (unknown origin) incubated for 40 mins in presence of ATP by Kinase-glo luminescence assay.

Test [14] deals with K562. The test can be described thus: Cell cycle arrest in human K562 cells assessed as accumulation of diploid cells at G1 phase at 1 uM incubated for 48 hrs by propidium iodide staining based flow cytometric analysis (reference value: 56.33 %). The format is functional.

Sequence of JAK2/JAK3 (Homo sapiens) (O60674 whole entry, looked up, one chain of several): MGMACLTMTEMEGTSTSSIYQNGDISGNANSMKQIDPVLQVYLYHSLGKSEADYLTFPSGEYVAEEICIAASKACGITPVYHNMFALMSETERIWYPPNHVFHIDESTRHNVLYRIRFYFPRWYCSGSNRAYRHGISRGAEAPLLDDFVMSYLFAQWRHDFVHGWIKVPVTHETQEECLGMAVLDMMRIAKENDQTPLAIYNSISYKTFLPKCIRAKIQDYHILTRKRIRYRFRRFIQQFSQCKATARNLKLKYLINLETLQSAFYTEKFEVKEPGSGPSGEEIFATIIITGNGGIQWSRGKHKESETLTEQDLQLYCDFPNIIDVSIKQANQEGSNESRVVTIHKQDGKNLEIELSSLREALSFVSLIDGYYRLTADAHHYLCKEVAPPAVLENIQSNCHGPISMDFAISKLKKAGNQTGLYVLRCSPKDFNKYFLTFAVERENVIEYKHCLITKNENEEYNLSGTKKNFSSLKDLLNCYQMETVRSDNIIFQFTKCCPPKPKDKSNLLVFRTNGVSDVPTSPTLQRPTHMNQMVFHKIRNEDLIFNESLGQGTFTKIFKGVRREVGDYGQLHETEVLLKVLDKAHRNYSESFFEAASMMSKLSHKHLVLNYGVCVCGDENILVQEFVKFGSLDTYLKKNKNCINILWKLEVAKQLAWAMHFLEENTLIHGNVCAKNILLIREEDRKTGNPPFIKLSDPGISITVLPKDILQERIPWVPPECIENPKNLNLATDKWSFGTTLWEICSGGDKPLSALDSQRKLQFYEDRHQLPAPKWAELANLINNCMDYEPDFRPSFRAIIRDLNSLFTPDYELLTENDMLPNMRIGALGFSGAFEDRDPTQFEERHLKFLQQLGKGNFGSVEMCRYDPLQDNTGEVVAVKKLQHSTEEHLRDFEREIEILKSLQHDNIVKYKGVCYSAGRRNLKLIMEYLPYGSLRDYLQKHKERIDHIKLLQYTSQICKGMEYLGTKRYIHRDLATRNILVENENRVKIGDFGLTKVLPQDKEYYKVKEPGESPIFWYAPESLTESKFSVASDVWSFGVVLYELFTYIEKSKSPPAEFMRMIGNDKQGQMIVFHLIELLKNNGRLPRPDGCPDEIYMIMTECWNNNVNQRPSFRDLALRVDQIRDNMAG

On to `O=C(Nc1c[nH]nc1-c1nc(-c2ccc(CN3CCOCC3)cc2)c[nH]1)c1cccc(Cl)c1`, for which the Activity in the test with HCT-116 [1] came out at 24.55%; in the test on K562 [2] it was 35.1%; with HCT-116 [3] it was 17.27%; in the test with K562 [4], 45.9%; in the test with HCT-116 [5], 2.01%; in the test with HCT-116 [8], 16.16%. Moreover, the Activity worked out at 1.98% with HCT-116 [10], 2% in the test on HCT-116 [11], 35.86% in the test on K562 [12] and 56.05% with K562 [14]. Moreover, the inhibition entry at JAK2/JAK3 (Homo sapiens) was “Active”. Further, the IC50 in the test on K562 [6] was determined as 6.73 µM; with HCT-116 [9] it was 15.1 µM; in [13] it was 0.057 µM. Moreover, the inhibition result in [7] was “Dose-dependent effect”.
